Tests used:
[1] = test system: Rattus norvegicus; assay: Antihypertensive activity in spontaneously hypertensive rats (SHR) measured by percentage fall in cardiac rhythm (CR) at 1 mg/kg administered intraperitoneally at 5 h; format: functional, Heart; settings: route intraperitoneal
Method in brief: (§1)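 Unanesthetized Okamoto-strain SHR, male and female, 8 weeks old, 300–350 g, systolic pressure ≥190 mmHg, heart rate 400–650 beats/min; five animals per dose. Given ip at 2.5 mL/kg, dissolved or suspended in normal saline or saline with 0.2% (carboxymethyl)cellulose and 1.0% Tween 80. Tail AP and CR recorded by mechanical transduction at set times; reported as percentage fall from control.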

[2] = test system: Rattus norvegicus; assay: Antihypertensive activity in spontaneously hypertensive rats (SHR) measured by percentage fall in arterial pressure (AP) at 5 mg/kg administered intraperitoneally at 24 h; format: functional, Artery; settings: route intraperitoneal; method in brief: as §1
[3] = test system: Rattus norvegicus; assay: Antihypertensive activity in spontaneously hypertensive rats (SHR) measured by percentage fall in cardiac rhythm (CR) at 25 mg/kg administered intraperitoneally at 3 h; format: functional, Heart; settings: route intraperitoneal; method in brief: as §1
[4] = test system: Rattus norvegicus; assay: Antihypertensive activity in spontaneously hypertensive rats (SHR) measured by percentage fall in arterial pressure (AP) at 5 mg/kg administered intraperitoneally at 1 h; format: functional, Artery; settings: route intraperitoneal; method in brief: as §1
[5] = test system: Rattus norvegicus; assay: Percent fall in systolic blood pressure, directly measured on carotid (iv on the jugular vein) of spontaneously hypertensive rats at 1 mg/kg after 60 minutes; format: functional, Artery
Method in brief: (§2)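 Anesthetized (sodium pentobarbital, 70 mg/kg) male and female Okamoto SHR, 8 weeks old, 300–350 g. Given iv into the jugular vein in normal saline. Arterial pressure and cardiac rhythm are recorded directly from the carotid by polygraph at set times after dosing. Each is expressed as percent change from the pre-dose control value.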

[6] = test system: Rattus norvegicus; assay: Antihypertensive activity in spontaneously hypertensive rats (SHR) measured by percentage fall in cardiac rhythm (CR) at 25 mg/kg administered intraperitoneally at 24 h; format: functional, Heart; settings: route intraperitoneal; method in brief: as §1
[7] = test system: Rattus norvegicus; assay: Percent fall in systolic blood pressure, directly measured on carotid (iv on the jugular vein) of spontaneously hypertensive rats at 1 mg/kg after 30 minutes; format: functional, Artery; method in brief: as §2
[8] = test system: Rattus norvegicus; assay: Antihypertensive activity in spontaneously hypertensive rats (SHR) measured by percentage fall in cardiac rhythm (CR) at 1 mg/kg administered intraperitoneally at 3 h; format: functional, Heart; settings: route intraperitoneal; method in brief: as §1
[9] = test system: Rattus norvegicus; assay: Percent fall in systolic blood pressure, directly measured on carotid (iv on the jugular vein) of spontaneously hypertensive rats at 1 mg/kg after 5 minutes; format: functional, Artery; method in brief: as §2
[10] = test system: Rattus norvegicus; assay: Antihypertensive activity in spontaneously hypertensive rats (SHR) measured by percentage fall in arterial pressure (AP) at 5 mg/kg administered intraperitoneally at 5 h; format: functional, Artery; settings: route intraperitoneal; method in brief: as §1
[11] = test system: Rattus norvegicus; assay: Antihypertensive activity in spontaneously hypertensive rats (SHR) measured by percentage fall in arterial pressure (AP) at 25 mg/kg administered intraperitoneally at 5 h; format: functional, Artery; settings: route intraperitoneal; method in brief: as §1
[12] = test system: Rattus norvegicus; assay: Percent fall in systolic blood pressure, directly measured on carotid (iv on the jugular vein) of spontaneously hypertensive rats at 1 mg/kg after 10 minutes; format: functional, Artery; method in brief: as §2
[13] = organism: Homo sapiens; assay: In vitro inhibition of platelet aggregation induced by ADP-II (PRP incubated for 5 minutes at 37 degree C) at 10e-5 M; format: functional
Method in brief: (§3)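 Human venous blood anticoagulated with 3.8% sodium citrate (1:9). PRP from centrifugation at 800 rpm for 10 min at room temperature. Count adjusted with PPP to […]. Compound in saline with 10% ethylene glycol is added to PRP and incubated at 37 °C before the agonist. Agonists: ADP 2×10^-5 M, AA 0.6 mM, PGH2 2.8 μM, adrenaline 0.6 μM. Born absorbance aggregometry; n = 5.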

[14] = test system: Rattus norvegicus; assay: Antihypertensive activity in spontaneously hypertensive rats (SHR) measured by percentage fall in cardiac rhythm (CR) at 25 mg/kg administered intraperitoneally at 5 h; format: functional, Heart; settings: route intraperitoneal
Method in brief: (§4)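 Conscious SHR (Okamoto strain), 8 weeks old, male and female, 300–350 g, systolic BP ≥190 mmHg, CR 400–650 beats/min. Given ip or po at 2.5 mL/kg in normal saline or saline with 0.2% (carboxymethyl)cellulose and 1.0% Tween 80. Tail AP and CR recorded by mechanical transduction at 1, 3, 5 and 24 h, five animals per dose. Effect expressed as % fall versus control.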

[15] = test system: Rattus norvegicus; assay: Antihypertensive activity in spontaneously hypertensive rats (SHR) measured by percentage fall in cardiac rhythm (CR) at 25 mg/kg administered perorally at 1 h; format: functional, Heart; settings: route oral; method in brief: as §4
[16] = test system: Rattus norvegicus; assay: Percent fall in systolic blood pressure, directly measured on carotid (iv on the jugular vein) of spontaneously hypertensive rats at 1 mg/kg after 15 minutes; format: functional, Artery; method in brief: as §2
[17] = test system: Rattus norvegicus; assay: Percent fall in systolic blood pressure, directly measured on carotid (iv on the jugular vein) of spontaneously hypertensive rats at 1 mg/kg after 75 minutes; format: functional, Artery; method in brief: as §2
[18] = test system: Rattus norvegicus; assay: Antihypertensive activity in spontaneously hypertensive rats (SHR) measured by percentage fall in arterial pressure (AP) at 25 mg/kg administered perorally at 1 h; format: functional, Artery; settings: route oral
Method in brief: (§5)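 Oral dosing at 2.5 mL/kg to unanesthetized male and female Okamoto-strain SHR (8 weeks old, 300–350 g, systolic pressure ≥190 mmHg, heart rate 400–650 beats/min), five per dose. Vehicle was normal saline or saline with 0.2% (carboxymethyl)cellulose and 1.0% Tween 80. AP measured on the tail by mechanical transduction at set times; expressed as percentage fall from control.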

[19] = test system: Rattus norvegicus; assay: Antihypertensive activity in spontaneously hypertensive rats (SHR) measured by percentage fall in arterial pressure (AP) at 1 mg/kg administered intraperitoneally at 1 h; format: functional, Artery; settings: route intraperitoneal; method in brief: as §1
[20] = test system: Rattus norvegicus; assay: Percent fall in systolic blood pressure, directly measured on carotid (iv on the jugular vein) of spontaneously hypertensive rats at 1 mg/kg after 45 minutes; format: functional, Artery; method in brief: as §2
[21] = test system: Rattus norvegicus; assay: Antihypertensive activity in spontaneously hypertensive rats (SHR) measured by percentage fall in cardiac rhythm (CR) at 1 mg/kg administered intraperitoneally at 1 h; format: functional, Heart; settings: route intraperitoneal; method in brief: as §1
[22] = test system: Rattus norvegicus; assay: Antihypertensive activity in spontaneously hypertensive rats (SHR) measured by percentage fall in cardiac rhythm (CR) at 5 mg/kg administered intraperitoneally at 5 h; format: functional, Heart; settings: route intraperitoneal; method in brief: as §4
[23] = test system: Rattus norvegicus; assay: Antihypertensive activity in spontaneously hypertensive rats (SHR) measured by percentage fall in arterial pressure (AP) at 25 mg/kg administered perorally at 3 h; format: functional, Artery; settings: route oral; method in brief: as §5
[24] = test system: Rattus norvegicus; assay: Antihypertensive activity in spontaneously hypertensive rats (SHR) measured by percentage fall in cardiac rhythm (CR) at 5 mg/kg administered perorally at 1 h; format: functional, Heart; settings: route oral; method in brief: as §4
[25] = test system: Rattus norvegicus; assay: Antihypertensive activity in spontaneously hypertensive rats (SHR) measured by percentage fall in arterial pressure (AP) at 1 mg/kg administered intraperitoneally at 3 h; format: functional, Artery; settings: route intraperitoneal; method in brief: as §1
[26] = test system: Rattus norvegicus; assay: Antihypertensive activity in spontaneously hypertensive rats (SHR) measured by percentage fall in arterial pressure (AP) at 25 mg/kg administered intraperitoneally at 3 h; format: functional, Artery; settings: route intraperitoneal; method in brief: as §1
[27] = test system: Rattus norvegicus; assay: Antihypertensive activity in spontaneously hypertensive rats (SHR) measured by percentage fall in arterial pressure (AP) at 5 mg/kg administered intraperitoneally at 3 h; format: functional, Artery; settings: route intraperitoneal; method in brief: as §1
[28] = test system: Rattus norvegicus; assay: Antihypertensive activity in spontaneously hypertensive rats (SHR) measured by percentage fall in arterial pressure (AP) at 25 mg/kg administered intraperitoneally at 24 h; format: functional, Artery; settings: route intraperitoneal; method in brief: as §1
[29] = test system: Rattus norvegicus; assay: Antihypertensive activity in spontaneously hypertensive rats (SHR) measured by percentage fall in arterial pressure (AP) at 5 mg/kg administered perorally at 3 h; format: functional, Artery; settings: route oral; method in brief: as §5
[30] = test system: Rattus norvegicus; assay: Antihypertensive activity in spontaneously hypertensive rats (SHR) measured by percentage fall in cardiac rhythm (CR) at 1 mg/kg administered intraperitoneally at 24 h; format: functional, Heart; settings: route intraperitoneal; method in brief: as §1
[31] = test system: Rattus norvegicus; assay: Percent fall in systolic blood pressure, directly measured on carotid (iv on the jugular vein) of spontaneously hypertensive rats at 1 mg/kg after 90 minutes; format: functional, Artery; method in brief: as §2
[32] = test system: Rattus norvegicus; assay: Antihypertensive activity in spontaneously hypertensive rats (SHR) measured by percentage fall in arterial pressure (AP) at 25 mg/kg administered intraperitoneally at 1 h; format: functional, Artery; settings: route intraperitoneal; method in brief: as §1
[33] = test system: Rattus norvegicus; assay: Antihypertensive activity in spontaneously hypertensive rats (SHR) measured by percentage fall in arterial pressure (AP) at 5 mg/kg administered perorally at 1 h; format: functional, Artery; settings: route oral; method in brief: as §5
[34] = organism: Homo sapiens; assay: In vitro inhibition of platelet aggregation induced by ADP-II (PRP incubated for 60 minutes at 37 degree C) at 10e-5 M; format: functional; settings: 1 h; method in brief: as §3

CCOc1ccc2[nH]c3c(NN)nncc3c2c1.Cl
Decrease in CR [1]: -10%
Decrease in AP [2]: 12%
Decrease in CR [3]: -17%
Decrease in AP [4]: 59%
Decrease in blood pressure [5]: 41%
Decrease in CR [6]: -11%
Decrease in blood pressure [7]: 32%
Decrease in CR [8]: -5%
Decrease in blood pressure [9]: 16%
Decrease in AP [10]: 32%
Decrease in AP [11]: 51%
Decrease in blood pressure [12]: 18%
inhibition at 10 µM [13]: 100%
Decrease in CR [14]: -20%
Decrease in CR [15]: 11%
Decrease in blood pressure [16]: 20%
Decrease in blood pressure [17]: 32%
Decrease in AP [18]: 16%
Decrease in AP [19]: 29%
Decrease in blood pressure [20]: 36%
Decrease in CR [21]: 6%
Decrease in CR [22]: -7%
Decrease in AP [23]: 5%
Decrease in CR [24]: -11%
Decrease in AP [25]: 10%
Decrease in AP [26]: 57%
Decrease in AP [27]: 37%
Decrease in AP [28]: 34%
Decrease in AP [29]: 10%
Decrease in CR [30]: 10%
Decrease in blood pressure [31]: 25%
Decrease in AP [32]: 57%
Decrease in AP [33]: 15%
inhibition at 10 µM [34]: 100%
